High-throughput results (PubChem)
Compounds with a hit are over-represented: about 9.2% of the library has one in this group of screens.
Autophagy mod – autophagy modulators in MEF cells, primary screen, imaging, high-content, MEF GFP-LC3; MEF GFP-LC3 puncta imaging; test concentration mostly 10 µM; calls only at 10 µM (by protocol); hit rate 0.98% among 190,000; AID 463193, 2010;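 active = percentage of spot-positive cells more than 3 SD above its plate mean, without a fluorescence outlier flag or 80% toxicity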;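 also: spot-positive cell cutoff set from DMSO-treated cells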
bCat KO growth – primary screen for growth suppressors in beta-catenin knockout HCT116 cells (colon tumor, human); HCT116 beta-catenin knockout viability, CellTiter-Glo, 60 h; active compounds read low; viability, % at 10 µM; hit rate 1.5% among 140,000; AID 818, 2007;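 active = viability at or under a set limit, the compound median less 4 SD, cut at about 6% in these data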;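 also: 0% = Hyamine 1622 control at 20 µM and 100% = untreated cell control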
PTEN del growth – growth suppression of PTEN-null HCT116, primary screen, cell-based, CellTiter-Glo; viability, % at 10 µM; HCT116 PTEN-null viability, 60 h; active compounds read low; hit rate 1.2% among 140,000;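 active = viability at or below a set limit, 4 SD under the median of all tested compounds, cut at about 3.7% in these data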;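 also: PTEN knockout HCT116 line with beta catenin targeted HCT116 as companion control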
L major viab – Leishmania major promastigote growth inhibition, primary screen. Leishmania major promastigotes, resazurin fluorescence viability. inhibition, % at 10 µM. hit rate 9% among 200,000. AID 1063, 2008; in the data active = inhibition above about 50%;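 also: promastigotes grown with compound for 44 hours at 28 °C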
Dynein cargo inh – inhibitors of GR-EGFP nuclear translocation, primary screen, dynein cargo transport inhibitor project, imaging, high-content, 3617.4 mouse cells; test concentration mostly 20 µM; stimulated with dexamethasone, 1 µM; active compounds read low; z-score, hits read low; hit rate 0.47% among 220,000;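 active = plate z-score of nuclear minus cytoplasmic receptor signal below a set negative limit, without overly bright fluorescence or cell loss, cut at about -3.5 in these data, passing the limit was not always enough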;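 also: z-score of nuclear minus cytoplasmic ring GR-EGFP intensity difference per well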
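Schedule: 48 h induction, then 1 h compound, then 30 min agonist, 37 °C. Buffer or medium: tetracycline-free induction medium containing charcoal-stripped FBS. Reagent: 1.0 µM final dexamethasone stimulus. Evaluation: nuclear versus cytoplasmic GR-EGFP signal, averaged per well. Signal: high-content fluorescence imaging after fixation.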
Numbers without * were called inactive; i = inactive; x = no result shown; + = active, no number.

SMILES	Autophagy mod	bCat KO growth	PTEN del growth	L major viab	Dynein cargo inh
COc1ccc(C2=CC(=O)C=CC2=O)cc1	x	x	x	x	-6.3*
O=C(C1=C[C@@H](C2CCCCC2)C[C@@H](OCc2ccc(CO)cc2)O1)N1CCN(Cc2ccc3c(c2)OCO3)CC1	i	x	x	57*	0.76
CCc1cc(OCCN(C)C)ccc1Cl	i	x	x	5	-1.3
O=C(c1ccccc1)c1coc2c1C(=O)c1ccccc1C2=O	i	x	x	-4	0.4
Cc1ccccc1Nc1nc(N)c2ccccc2n1	i	x	x	96*	0.25
CCCCC(CCCC)=N/N=C/c1c(O)n(CC)c2cc(C3=NNC(=O)CC3)ccc12	+	39	31	-1	0.17
Nc1c(Cl)ncnc1N/N=C/c1ccc2ccccc2n1	i	5.1*	3.0*	100*	0.3
Cc1nc(C)c(/C(O)=C/c2nc3ccccc3oc2=O)s1	i	59	63	76*	0.71
CCOC(=O)c1cc(CC)sc1/N=C/c1c(O)ccc2ccccc12	i	86	93	64*	1.2
CC1=NNC(=O)/C1=C\c1cn(-c2ccccc2)nc1-c1cccs1	i	1.6*	1.5*	100*	-0.64
COc1ccc(C(=O)Nc2cccnc2)cc1OC	i	101	102	0	-0.23
CC(C)CNC(=S)N1CCN(Cc2ccc3c(c2)OCO3)CC1	i	x	x	37	-0.18
CCOC(=O)c1c(NC(=O)CSc2nnc3c(n2)[nH]c2ccccc23)sc2c1CCN(C)C2	i	x	x	100*	0.51
CCOC(=O)C1(CCOc2ccccc2)CCN(Cc2ccc(NC(C)=O)cc2)CC1	i	x	x	87*	-1.2
O=C(O)CNc1nc(Cl)ccc1[N+](=O)[O-]	i	84	88	-1	1.7
COCC(C)n1c(C)cc(C(=O)CSc2ncccn2)c1C (stereo not drawn)	i	x	x	-4	0.33
Cn1c(=O)[nH]c(=O)c2c1nc(N1CCNCC1)n2Cc1cccc2ccccc12	i	71	69	83*	1.9
CN(c1ccc(OCC(=O)OCC(=O)Nc2c(F)c(F)c(F)c(F)c2F)cc1)S(=O)(=O)c1ccc(F)cc1	i	98	101	-4	0.093
CCC(CCC(=O)Nc1ccc(S(N)(=O)=O)cc1)C(=O)O (stereo not drawn)	i	97	96	-9	-0.87
COc1ccc(C)cc1S(=O)(=O)N(CC(=O)Nc1cccc([N+](=O)[O-])c1)c1ccc(C)c(C)c1	i	90	93	50*	-0.72
Cc1ccc(OCC(=O)N2CCN(C(=O)CCC3CCCC3)CC2)cc1	i	90	100	-1	-0.38
CN(C)S(=O)(=O)c1cccc(NC(=O)COC(=O)c2cccc(S(=O)(=O)N3CCc4ccccc4C3)c2)c1	i	0.7*	0.2*	-1	0.89
COCCn1c(SCC(=O)c2ccc(F)cc2)nnc1C(C)C	+	85	84	25	0.75
CO/N=C/c1ccc(Oc2ccc([N+](=O)[O-])cc2[N+](=O)[O-])c(OC)c1	i	10	12	8	-0.15
Cc1c(NC(=O)COC(=O)c2ccccc2Cl)c(=O)n(-c2ccccc2)n1C	i	x	x	-6	-0.0093
SMILES	Autophagy mod	bCat KO growth	PTEN del growth	L major viab	Dynein cargo inh
CCOC(=O)c1c(-c2ccccc2)csc1NC(=O)/C(C#N)=C/c1ccc(OC)c(OC)c1	+	91	88	36	4.3
CCCCC(=O)Nc1nc(C)c(-c2csc(Nc3cc(Cl)ccc3OC)n2)s1	i	93	87	40	0.51
Cc1ccc(N(NC(=O)C(O)(c2ccccc2)c2ccccc2)C(=O)CCl)cc1	i	3.3*	3.4*	88*	-3
COC(=O)C1=C(O)/C(=C\c2sccc2C)N=C1C	i	94	93	54*	0.17
O=C(O)COc1ccc(/C=N/Nc2nc(Nc3ccccc3)nc(N3CCCCC3)n2)cc1	i	x	x	-6	0.48
Cc1c(N=Cc2ccc(Br)s2)cccc1[N+](=O)[O-]	i	99	89	-3	0.45
CC1CCCN(C(=O)Cc2cn(Cc3cccc(Cl)c3)c3ccccc23)C1 (stereo not drawn)	i	84	86	97*	-0.44
